Molecules are shown by their SMILES.

Here are results for three compounds from ChEMBL document CHEMBL1134554, “Design, synthesis, and structure-activity relationships of macrocyclic hydroxamic acids that inhibit tumor necrosis factor alpha release in vitro and in vivo” (J Med Chem, 2001).

Data set [1] in a line: Pharmacokinetic data in Beagle dogs at 0.5 mg/kg i.v. dose and 2.0 mg/kg p.o. dose. In kind it is ADME, organism-based, Canis lupus familiaris. Particulars: dog, in vivo, po.
Data set [2] concerns the target T1, Matrilysin (Homo sapiens, UniProt P09237).
T1 sequence (P09237 whole entry): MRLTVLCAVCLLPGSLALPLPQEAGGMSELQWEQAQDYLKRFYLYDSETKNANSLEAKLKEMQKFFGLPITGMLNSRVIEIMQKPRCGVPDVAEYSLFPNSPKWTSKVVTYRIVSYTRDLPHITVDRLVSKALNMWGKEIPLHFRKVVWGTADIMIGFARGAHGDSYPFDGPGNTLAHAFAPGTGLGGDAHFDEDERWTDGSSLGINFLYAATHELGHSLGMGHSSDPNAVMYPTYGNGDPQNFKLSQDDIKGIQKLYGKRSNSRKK
The experiment in a line: Inhibition of matrix metalloprotease-7.

The target of data set [3] is Matrix metalloproteinase-9 (Homo sapiens, UniProt P14780). The experiment in a line: In vitro inhibition of human MMP-9.
Sequence of Matrix metalloproteinase-9 (P14780 whole entry): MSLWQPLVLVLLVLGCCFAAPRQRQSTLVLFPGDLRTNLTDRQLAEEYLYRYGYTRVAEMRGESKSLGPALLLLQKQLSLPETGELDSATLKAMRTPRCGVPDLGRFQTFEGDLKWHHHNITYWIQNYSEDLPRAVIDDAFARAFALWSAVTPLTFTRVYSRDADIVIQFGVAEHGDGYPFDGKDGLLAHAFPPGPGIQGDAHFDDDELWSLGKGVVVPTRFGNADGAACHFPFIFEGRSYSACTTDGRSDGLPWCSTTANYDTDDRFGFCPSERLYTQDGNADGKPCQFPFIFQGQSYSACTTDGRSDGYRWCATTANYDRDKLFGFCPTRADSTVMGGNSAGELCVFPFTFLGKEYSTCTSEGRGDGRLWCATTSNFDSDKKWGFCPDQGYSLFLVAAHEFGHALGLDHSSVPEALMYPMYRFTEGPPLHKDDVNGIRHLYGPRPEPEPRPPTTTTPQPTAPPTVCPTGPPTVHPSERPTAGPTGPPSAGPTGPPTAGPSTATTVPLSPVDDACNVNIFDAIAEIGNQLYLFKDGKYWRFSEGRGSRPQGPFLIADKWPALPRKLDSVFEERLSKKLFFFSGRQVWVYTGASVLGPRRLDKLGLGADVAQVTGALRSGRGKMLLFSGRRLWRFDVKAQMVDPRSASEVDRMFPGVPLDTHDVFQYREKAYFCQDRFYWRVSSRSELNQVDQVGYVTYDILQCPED
Data set [4] has as its target Matrix metalloproteinase-14 (Homo sapiens, UniProt P50281). Put plainly: Inhibition of matrix metalloprotease-14.
Data set [5] can be described thus: Pharmacokinetic data in Beagle dogs at 2.0 mg/kg oral dose. The following applies: dog, in vivo. In kind it is ADME, organism-based, Canis lupus familiaris. Further details: dose 2 mg/kg, route oral.
The nature of data set [6]: Pharmacokinetic data in Beagle dogs at 2.0 mg/kg oral dose. In kind it is ADME, organism-based, Canis lupus familiaris. Particulars: dog, in vivo. Further details: dose 2 mg/kg, route oral.
Data set [7] in a line: Pharmacokinetic data in Beagle dogs at 0.5 mg/kg intravenous dose. In kind it is ADME, organism-based, Canis lupus familiaris. Further details: dose 0.5 mg/kg, route intravenous. Particulars: dog, in vivo. In outline: (§1)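 Male beagle dogs (~10 kg), two per compound, dosed iv in 10% ethanol solution. Blood sampled before dosing and at 1, 2, 4, 6, 8, 12 and 24 h after. Plasma levels measured by LC/MS/MS after solid-phase extraction (detection limit 10 nM). Parameters reported as mean.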

For data set [8], the target named is T2, Interstitial collagenase (Homo sapiens, UniProt P03956).
T2 sequence (P03956 whole entry): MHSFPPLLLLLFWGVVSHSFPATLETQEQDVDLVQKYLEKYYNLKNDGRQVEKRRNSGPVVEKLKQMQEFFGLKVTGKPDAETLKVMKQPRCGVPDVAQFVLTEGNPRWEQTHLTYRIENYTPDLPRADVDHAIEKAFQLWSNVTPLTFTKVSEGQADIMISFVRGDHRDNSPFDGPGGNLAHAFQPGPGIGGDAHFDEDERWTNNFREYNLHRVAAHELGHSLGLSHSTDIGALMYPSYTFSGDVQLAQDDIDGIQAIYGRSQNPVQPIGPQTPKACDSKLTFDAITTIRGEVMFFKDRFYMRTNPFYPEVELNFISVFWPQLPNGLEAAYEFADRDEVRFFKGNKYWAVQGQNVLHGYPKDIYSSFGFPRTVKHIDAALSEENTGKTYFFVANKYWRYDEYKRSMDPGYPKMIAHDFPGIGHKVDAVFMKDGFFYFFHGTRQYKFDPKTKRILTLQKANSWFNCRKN
The experiment in a line: In vitro inhibition of human MMP-1.

Data set [9] addresses Matrix metalloproteinase-16 (Homo sapiens, UniProt P51512). The experiment in a line: Inhibition of matrix metalloprotease-16.
The nature of data set [10]: Maximal plasma concentration in Beagle dogs after 0.5 mg/kg intravenous dose. In kind it is ADME, organism-based, Canis lupus familiaris. Also on record: dose 0.5 mg/kg, route intravenous. Particulars: dog. In outline: as §1
Data set [11] has as its target Matrix metalloproteinase-15 (Homo sapiens, UniProt P51511). Put plainly: Inhibition of matrix metalloprotease-15.
For data set [12], the target named is Stromelysin-1 (Homo sapiens, UniProt P08254). Put plainly: Inhibition of human MMP-3.
Sequence of Stromelysin-1 (P08254 whole entry, the tested form may be a part): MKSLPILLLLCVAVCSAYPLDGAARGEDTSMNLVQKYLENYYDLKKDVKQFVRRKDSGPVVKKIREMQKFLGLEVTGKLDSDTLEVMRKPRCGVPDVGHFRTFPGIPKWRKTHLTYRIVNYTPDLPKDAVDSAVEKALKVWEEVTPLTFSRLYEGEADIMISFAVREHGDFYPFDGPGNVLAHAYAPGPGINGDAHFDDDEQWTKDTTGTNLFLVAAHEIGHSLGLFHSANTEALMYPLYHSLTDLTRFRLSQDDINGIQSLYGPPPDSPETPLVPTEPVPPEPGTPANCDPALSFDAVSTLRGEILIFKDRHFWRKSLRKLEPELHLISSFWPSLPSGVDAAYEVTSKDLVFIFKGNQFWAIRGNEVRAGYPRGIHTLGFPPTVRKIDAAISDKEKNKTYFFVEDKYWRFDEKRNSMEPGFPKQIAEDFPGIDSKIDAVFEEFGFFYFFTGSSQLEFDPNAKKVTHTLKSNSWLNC
Data set [13] deals with Disintegrin and metalloproteinase domain-containing protein 17 (Homo sapiens, UniProt P78536).
Sequence of Disintegrin and metalloproteinase domain-containing protein 17 (Homo sapiens, UniProt P78536) (P78536 whole entry, the tested form may be a part): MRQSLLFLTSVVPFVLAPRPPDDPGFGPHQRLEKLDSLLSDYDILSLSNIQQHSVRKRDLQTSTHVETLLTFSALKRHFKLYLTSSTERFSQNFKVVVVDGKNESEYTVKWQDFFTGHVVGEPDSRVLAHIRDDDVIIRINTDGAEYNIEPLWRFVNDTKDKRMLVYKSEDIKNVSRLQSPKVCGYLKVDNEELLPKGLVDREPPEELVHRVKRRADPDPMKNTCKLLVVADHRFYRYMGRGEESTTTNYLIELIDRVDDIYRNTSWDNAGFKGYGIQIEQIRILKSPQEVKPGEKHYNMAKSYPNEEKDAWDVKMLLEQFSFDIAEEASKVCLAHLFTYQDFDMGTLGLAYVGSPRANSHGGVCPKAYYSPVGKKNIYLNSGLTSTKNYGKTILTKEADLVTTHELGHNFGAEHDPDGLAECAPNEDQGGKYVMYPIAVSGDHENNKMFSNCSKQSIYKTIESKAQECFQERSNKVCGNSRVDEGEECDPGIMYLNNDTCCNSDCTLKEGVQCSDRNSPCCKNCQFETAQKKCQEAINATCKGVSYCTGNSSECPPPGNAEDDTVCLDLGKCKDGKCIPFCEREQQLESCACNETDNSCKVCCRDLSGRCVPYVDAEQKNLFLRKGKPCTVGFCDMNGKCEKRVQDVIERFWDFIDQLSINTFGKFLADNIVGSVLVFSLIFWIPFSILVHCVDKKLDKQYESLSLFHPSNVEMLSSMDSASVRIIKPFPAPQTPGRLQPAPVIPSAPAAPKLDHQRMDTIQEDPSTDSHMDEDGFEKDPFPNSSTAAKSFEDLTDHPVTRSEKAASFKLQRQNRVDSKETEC
Data set [14] concerns Mus musculus. Put plainly: Compound at an oral dose of 100 mg/Kg was tested for the inhibition of LPS-stimulated TNF-alpha release in mouse. In kind it is functional. In outline:
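Mice dosed orally at time zero, then immediately given ip D-galactosamine 20 mg plus LPS 10 μg. One hour later, animals anesthetized and bled by cardiac puncture. Plasma TNF-α quantified by mouse-specific ELISA.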

Data set [15] can be described thus: Maximal plasma concentration in Beagle dogs after 0.74 mg/kg intravenous dose. In kind it is ADME, organism-based, Canis lupus familiaris. The following applies: dog, in vivo. Further details: dose 0.74 mg/kg, route intravenous. Summed up:
as §1

Data set [16] addresses Disintegrin and metalloproteinase domain-containing protein 17 (Sus scrofa, UniProt O77636).
Data set [17] can be described thus: Pharmacokinetic data in Beagle dogs at 0.863 mg/kg oral dose. In kind it is ADME, organism-based, Canis lupus familiaris. Further details: dose 0.863 mg/kg, route oral. Particulars: dog, in vivo. Summed up: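 Two male beagle dogs (~10 kg) given 0.863 mg/kg orally as a 0.5% methocell suspension. Blood sampled before dosing and at 1, 2, 4, 6, 8, 12 and 24 h after. Plasma levels measured by LC/MS/MS after solid-phase extraction (detection limit 10 nM). Parameters reported as mean.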

The nature of data set [18]: Pharmacokinetic data in Beagle dogs at 0.74 mg/kg intravenous dose. In kind it is ADME, organism-based, Canis lupus familiaris. The following applies: dog, in vivo. Also on record: dose 0.74 mg/kg, route intravenous. Summed up: as §1
Data set [19] is described as follows: Pharmacokinetic data in Beagle dogs at 0.74 mg/kg i.v. dose and 0.863 mg/kg p.o. dose. In kind it is ADME, organism-based, Canis lupus familiaris. Particulars: dog, in vivo, po. Summed up:
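Male beagle dogs: iv 0.74 mg/kg in 10% ethanol (n=2), oral 0.863 mg/kg in 0.5% methocell suspension (n=2). Blood sampled to 24 h post-dose. Plasma analysed by LC/MS/MS after solid-phase extraction (detection limit 10 nM). Mean parameters given.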

Data set [20] deals with Neutrophil collagenase (Homo sapiens, UniProt P22894). Put plainly: Inhibition of matrix metalloprotease-8.
In data set [21] the target is Collagenase 3 (Homo sapiens, UniProt P45452).
Data set [22] concerns the target 72 kDa type IV collagenase (Homo sapiens, UniProt P08253).

Sequence of Matrix metalloproteinase-15 (P51511 whole entry): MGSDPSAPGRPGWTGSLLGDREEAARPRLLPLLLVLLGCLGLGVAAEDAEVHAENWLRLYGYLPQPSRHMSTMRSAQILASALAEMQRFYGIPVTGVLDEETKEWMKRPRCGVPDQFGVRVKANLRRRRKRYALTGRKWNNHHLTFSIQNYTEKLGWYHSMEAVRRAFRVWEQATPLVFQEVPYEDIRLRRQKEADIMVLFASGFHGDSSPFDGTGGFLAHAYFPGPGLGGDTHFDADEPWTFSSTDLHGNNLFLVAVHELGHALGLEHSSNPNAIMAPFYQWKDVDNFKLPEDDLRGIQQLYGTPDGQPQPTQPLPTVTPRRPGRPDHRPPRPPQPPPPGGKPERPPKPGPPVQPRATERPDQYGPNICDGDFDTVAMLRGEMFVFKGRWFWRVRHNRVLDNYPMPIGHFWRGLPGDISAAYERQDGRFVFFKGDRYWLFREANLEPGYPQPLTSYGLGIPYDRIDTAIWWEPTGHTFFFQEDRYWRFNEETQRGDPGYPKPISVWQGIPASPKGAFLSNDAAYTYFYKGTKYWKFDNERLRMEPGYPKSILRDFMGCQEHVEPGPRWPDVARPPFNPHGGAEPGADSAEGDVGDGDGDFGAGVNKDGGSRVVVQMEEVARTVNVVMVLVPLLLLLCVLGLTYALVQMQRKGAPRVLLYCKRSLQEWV
Sequence of Matrix metalloproteinase-16 (P51512 whole entry): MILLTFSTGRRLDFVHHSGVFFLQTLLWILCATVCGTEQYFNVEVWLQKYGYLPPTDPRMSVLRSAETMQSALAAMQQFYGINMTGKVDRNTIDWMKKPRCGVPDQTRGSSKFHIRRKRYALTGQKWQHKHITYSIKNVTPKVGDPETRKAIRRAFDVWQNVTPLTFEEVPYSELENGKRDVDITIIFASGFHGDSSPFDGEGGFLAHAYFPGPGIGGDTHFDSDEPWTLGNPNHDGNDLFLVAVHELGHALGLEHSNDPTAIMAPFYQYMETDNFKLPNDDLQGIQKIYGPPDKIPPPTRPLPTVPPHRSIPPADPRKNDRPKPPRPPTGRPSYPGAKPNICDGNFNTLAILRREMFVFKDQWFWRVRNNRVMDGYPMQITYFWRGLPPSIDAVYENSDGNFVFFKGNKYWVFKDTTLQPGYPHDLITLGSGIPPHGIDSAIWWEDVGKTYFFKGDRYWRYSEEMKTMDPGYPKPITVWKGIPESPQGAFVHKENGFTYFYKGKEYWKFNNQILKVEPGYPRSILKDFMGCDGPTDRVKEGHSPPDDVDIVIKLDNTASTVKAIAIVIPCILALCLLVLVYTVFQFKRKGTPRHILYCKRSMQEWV
Sequence of Disintegrin and metalloproteinase domain-containing protein 17 (Sus scrofa, UniProt O77636) (O77636 whole entry, the tested form may be a part): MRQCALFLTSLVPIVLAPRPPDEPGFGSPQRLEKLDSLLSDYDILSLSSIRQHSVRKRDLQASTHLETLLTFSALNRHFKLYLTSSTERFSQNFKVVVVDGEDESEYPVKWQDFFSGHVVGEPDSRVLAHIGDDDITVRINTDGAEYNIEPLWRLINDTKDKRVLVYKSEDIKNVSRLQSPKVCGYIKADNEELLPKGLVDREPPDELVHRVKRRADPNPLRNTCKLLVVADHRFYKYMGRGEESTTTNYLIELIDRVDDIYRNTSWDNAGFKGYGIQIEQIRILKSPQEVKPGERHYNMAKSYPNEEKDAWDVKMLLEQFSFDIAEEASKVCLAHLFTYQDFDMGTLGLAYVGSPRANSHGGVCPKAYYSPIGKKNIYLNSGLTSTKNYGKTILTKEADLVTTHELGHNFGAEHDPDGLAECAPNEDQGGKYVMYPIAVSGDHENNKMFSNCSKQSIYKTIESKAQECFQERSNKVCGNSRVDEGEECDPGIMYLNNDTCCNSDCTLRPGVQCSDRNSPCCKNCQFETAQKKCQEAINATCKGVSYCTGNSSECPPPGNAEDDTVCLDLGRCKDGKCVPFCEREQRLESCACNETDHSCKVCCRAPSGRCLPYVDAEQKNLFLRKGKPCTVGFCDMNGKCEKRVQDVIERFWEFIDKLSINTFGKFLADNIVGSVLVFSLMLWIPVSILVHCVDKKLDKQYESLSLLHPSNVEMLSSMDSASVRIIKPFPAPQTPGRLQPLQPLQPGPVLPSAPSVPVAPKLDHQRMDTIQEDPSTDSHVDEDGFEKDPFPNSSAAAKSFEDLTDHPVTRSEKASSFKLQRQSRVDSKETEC
Sequence of 72 kDa type IV collagenase (P08253 whole entry): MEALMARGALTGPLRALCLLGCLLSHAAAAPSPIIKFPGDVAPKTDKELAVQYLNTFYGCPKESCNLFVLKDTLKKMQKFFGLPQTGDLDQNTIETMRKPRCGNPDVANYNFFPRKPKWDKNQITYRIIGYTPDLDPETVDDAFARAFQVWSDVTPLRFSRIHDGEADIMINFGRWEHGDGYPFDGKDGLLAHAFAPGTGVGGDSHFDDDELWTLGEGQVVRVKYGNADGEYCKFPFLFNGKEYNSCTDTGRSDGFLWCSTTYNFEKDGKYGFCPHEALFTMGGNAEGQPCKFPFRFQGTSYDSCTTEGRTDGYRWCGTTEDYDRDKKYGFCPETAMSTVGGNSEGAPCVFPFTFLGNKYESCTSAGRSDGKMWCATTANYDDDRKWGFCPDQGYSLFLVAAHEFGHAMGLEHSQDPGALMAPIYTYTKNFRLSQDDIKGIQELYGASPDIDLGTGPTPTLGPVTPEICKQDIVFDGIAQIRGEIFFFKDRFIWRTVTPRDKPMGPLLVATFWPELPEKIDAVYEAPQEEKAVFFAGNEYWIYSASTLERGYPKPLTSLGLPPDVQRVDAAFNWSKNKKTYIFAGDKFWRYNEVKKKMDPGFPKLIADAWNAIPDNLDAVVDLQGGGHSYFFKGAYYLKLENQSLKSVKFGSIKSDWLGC

Broadly, the bioavailability is dose-corrected exposure relative to a reference, in per cent. High values mean much systemic uptake, low ones little systemic uptake. Broadly, the Ki is the dissociation constant of the complex between target and ligand, obtained from inhibition or displacement. A high value points to lower affinity. A word on the half-life: it is how long it takes for the measured level to halve. Read a low half-life as rapid decline. The AUC is the area under the concentration-time curve, a measure of exposure. Usually Tmax stands for the time from dosing to the highest level. The term clearance denotes the rate of elimination divided by the concentration. Low readings indicate inefficient removal, high ones efficient removal. As a reminder, the Cmax is the maximum level reached in the sampled fluid or tissue. For `CC(C)C[C@H]1C(=O)N[C@H](C(=O)NCC(=O)N2CCOCC2)CCCCNC(=O)OCCC[C@@H]1C(=O)NO`, in data set [1], the bioavailability was 23%. Further, the Ki in data set [2] was 1.5 nM; in data set [3], 1.2 nM; in [4], 140 nM; in data set [8] it was 13 nM; in data set [9], 107 nM; in [11], 71 nM. The Ki in data set [12] stood at 7.8 nM. Besides, the half-life in data set [5] is 2.2 h; in [7] it was 1 h. Besides, the values for the AUC in [6] and in data set [7] were 1910 ng·h/mL and 2080 ng·h/mL, respectively. For the same compound, the Tmax in data set [7] was determined as 1.25 h. For the same compound, the clearance in data set [7] is 4.83 mL/min/kg. In addition, the Vd in data set [7] (read-out: Vss) came to 0.33 L/kg. In data set [10], the concentration peaked (Cmax) at 667 ng/mL.
Broadly, the IC50 is the concentration needed to halve the response being measured. A low value points to greater potency in that assay. In general, inhibition in vivo refers to the share of the control response that was lost under treatment. In data set [13], `CCCCCC[C@H]1C(=O)N[C@H](C(=O)NC)Cc2ccc(cc2)OCCC[C@@H]1C(=O)NO` returned an IC50 of 2500 nM. In addition, at 100 mg/kg the inhibition in vivo in data set [14] was 26%.
`CNC(=O)CNC(=O)[C@@H]1Cc2ccc(cc2)OCCC[C@H](C(=O)NO)[C@@H](CC(C)C)C(=O)N1`: in data set [15], the Cmax worked out at 121 ng/mL. Further, the Ki is 12 nM in [16]; 0.8 nM in data set [2]; 0.9 nM in data set [3]; 94 nM in data set [4]; 0.5 nM in data set [20]; 3 nM in [8]. Further, the Ki is 0.45 nM in data set [21]; 35 nM in data set [9]; 1.1 nM in [22]; 20 nM in [11]; 14 nM in data set [12]. In data set [13], this compound had an IC50 of 220 nM. In addition, the AUC turned out to be 342 ng·h/mL in data set [17] and 2613 ng·h/mL in data set [18]. The compound also gave a half-life in data set [17] of 1.29 h. The same compound registered a T1/2 in data set [18] of 0.81 h. Further, in data set [18], the T max was determined as 0.88 h. In addition, in [18], the clearance was 7 mL/min/kg. Moreover, in data set [18] (read-out: Vss), the Vd is 0.7 L/kg. This compound also came in with a bioavailability in data set [19] of 11%.
